We go through 1 molecule from PMC4131791 (Memórias do Instituto Oswaldo Cruz, 2014).

SMILES strings stand for the structures. In brackets after ≈: the same amount, converted by molar mass.

The experiment has as its system Trypanosoma cruzi (Tulahuen strain) expressing β-galactosidase, trypomastigote and amastigote forms. The class given is cell-based. Conditions: L929, read-out: IC50 of the positive control. In outline:
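L929 fibroblasts were seeded at 4,000/well in phenol red-free RPMI-1640 with 10% FBS and glutamine, then left overnight at 37 °C with 5% CO2. Cells were infected with β-galactosidase Tulahuen trypomastigotes at 40,000/well for 2 h, and free parasites were washed out. After 48 h, test compound (about 100-2 µM, triplicate, from DMSO stocks) was added. After seven days of culture, 100 µM CPRG with 0.1% Nonidet P-40 was added overnight at 37 °C and A570 read. Results were expressed as % growth inhibition, with IC50 by linear interpolation. Benznidazole served as positive control.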

As usually defined, the IC50 is the point on the concentration scale where inhibition reaches its midpoint. In the case of `O=C(Cn1ccnc1[N+](=O)[O-])NCc1ccccc1` [Benznidazole, benznidazole], the half-maximal inhibitory concentration (IC50) amounted to 1 µg/mL (≈ 3.84 µM).
